Measured values reported in ChEMBL document CHEMBL1151815, “Amides and benzenoids from Zanthoxylum ailanthoides with inhibitory activity on superoxide generation and elastase release by neutrophils” (J Nat Prod, 2009).
In brackets after ≈: the same amount, converted by molar mass.

Tests used:
Conditions in all cases: Neutrophil
[1] = Antiinflammatory activity against human neutrophils assessed as inhibition of fMLP/CB-induced superoxide anion generation; format: functional, cell-based
Method in brief: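 Neutrophils (6 × 10^5/mL, dextran/Ficoll-isolated from healthy adults) with 0.5 mg/mL ferricytochrome c and 1 mM Ca2+, 2 min at 37 °C, compound or DMSO 5 min, cytochalasin B (1 µg/mL) 3 min, then fMLP 100 nM 10 min. SOD-inhibitable (100 U/mL) cytochrome c reduction at 550 nm, extinction coefficient 21.1/mM/10 mm; n = 4, mean ± SEM.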

[2] = Antiinflammatory activity against human neutrophils assessed as inhibition of fMLP/CB-induced elastase release; format: functional, cell-based
Method in brief: (§1)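 Human neutrophils from healthy adult volunteers' venous blood, isolated by dextran sedimentation, Ficoll Hypaque gradient and hypotonic erythrocyte lysis, held in Ca2+-free HBSS pH 7.4 at 4 °C. Cells (6 × 10^5/mL) with MeO-Suc-Ala-Ala-Pro-Val-p-nitroanilide (100 µM) equilibrated 2 min at 37 °C, compound 5 min, then fMLP (100 nM)/cytochalasin B (0.5 µg/mL). A405 monitored continuously; n = 4, mean ± SEM.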

[3] = Antiinflammatory activity against human neutrophils assessed as inhibition of fMLP/CB-induced elastase release at 10 ug/ml; format: functional; method in brief: as §1

CC(=O)/C=C/C=C/C(=O)NCC(C)C
IC50 [1]: 4.2 µg/mL (≈ 21.5 µM) | IC50 [2]: 6.2 µg/mL (≈ 31.8 µM)

c1ccc2c(c1)[I+]c1ccccc1-2 [DIPHENYLENEIODONIUM]
IC50 [1]: 0.54 µg/mL

COc1cc2ccc(=O)oc2cc1OC [SCOPARONE]
inhibition at 10 µg/mL [3]: 43.1% | IC50 [1]: 8.25 µg/mL (≈ 40 µM)

COc1cc(C(=O)C(CO)c2ccc(O)c(OC)c2)ccc1O (configuration not stated) [EVOFOLIN B]
IC50 [1]: 5.34 µg/mL (≈ 16.8 µM) | IC50 [2]: 6.15 µg/mL (≈ 19.3 µM)

c1cc2c(cc1[C@H]1OC[C@H]3[C@@H]1CO[C@@H]3c1ccc3c(c1)OCO3)OCO2 [SESAMIN]
IC50 [1]: 4.3 µg/mL (≈ 12.1 µM) | IC50 [2]: 1.38 µg/mL (≈ 3.89 µM)

O=C1OC[C@H](Cc2ccc3c(c2)OCO3)[C@H]1Cc1ccc2c(c1)OCO2 [HINOKININ]
inhibition at 10 µg/mL [3]: 24.7% | IC50 [1]: 0.6 µg/mL (≈ 1.69 µM)

COc1ccc(CCN(C)C(=O)c2ccccc2)cc1
IC50 [1]: 8.49 µg/mL (≈ 31.5 µM) | IC50 [2]: 7.48 µg/mL (≈ 27.8 µM)

CC1(C)C=Cc2cc3ccc(=O)oc3cc2O1 [XANTHYLETIN]
IC50 [1]: 4.1 µg/mL (≈ 18 µM) | IC50 [2]: 5.53 µg/mL (≈ 24.2 µM)

COc1c(O)ccc2c1cnc1c3cc4c(cc3ccc21)OCO4 [DECARINE]
IC50 [1]: 1.29 µg/mL (≈ 4.04 µM) | IC50 [2]: 1.94 µg/mL (≈ 6.08 µM)

COc1c2ccoc2nc2c(OC)cccc12 [GAMMA-FAGARINE]
inhibition at 10 µg/mL [3]: 19.1% | IC50 [1]: 7.17 µg/mL (≈ 31.3 µM)

O=S(=O)(F)Cc1ccccc1 [PHENYLMETHYLSULFONYLFLUORIDE]
IC50 [2]: 35.2 µg/mL (≈ 202 µM)

COc1ccc(CCN(C)C(=O)/C=C/c2ccc(O)cc2)cc1 [AILANTHAMIDE]
IC50 [1]: 3.71 µg/mL (≈ 11.9 µM) | IC50 [2]: 4.23 µg/mL (≈ 13.6 µM)
